# Active and inactive are the calls of the source. The calls are words filed in the database; no cut-off is given here.
# How the values were obtained:
# Leishmania donovani [1] = assay: Antileishmanial activity against promastigote forms of Leishmania donovani MHOM/ET/67/HU3 after 3 days by MTT assay; assay type: functional, organism-based; details: MHOM/ET/67/HU3, 72 h
# Summary of the method: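 Log-phase promastigotes at 10^6 cells/mL in supplemented M-199. Serial dilutions gave final concentrations of 100 µM to 50 nM, in triplicate. Incubated 3 days at 27 °C, dark, 5% CO2. Viability read by MTT reduction, with Triton X100/HCl lysis and absorbance at 570 nm. IC50 ± SD.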
# [2] = Cytotoxicity against Swiss mouse peritoneal macrophages at 20 uM after 5 days by MTT assay; assay type: cell-based, Peritoneal macrophage cell
# Summary of the method: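 Thioglycolate-elicited peritoneal macrophages from female Swiss mice, 5 × 10^4/well in RPMI 1640 with 10% FCS, 25 mM Hepes and 2 mM L-glutamine. Washed at 4 h to remove fibroblasts. Drug-containing medium added at 48 h, stopped at day 5. Viability read by MTT.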
# [3] = system: Trypanosoma brucei brucei; assay: Trypanocidal activity against Trypanosoma brucei brucei by drug incubation infectivity test; assay type: functional; details: read-out: MEC
# Leishmania donovani [4] = assay: Antileishmanial activity against amastigotes forms of Leishmania donovani MHOM/ET/67/HU3 infected in Swiss mouse peritoneal macrophages at 20 uM after 5 days; assay type: functional, organism-based
# Summary of the method: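 Peritoneal macrophages from female Swiss mice (18–20 g) infected after 24 h with stationary-phase L. donovani promastigotes at 10 parasites per macrophage. Free promastigotes removed at 18 h, then amastigotes treated. Medium with drug renewed at 48 h, stopped at day 5. Percentage of infected macrophages scored microscopically after Giemsa staining. Run in triplicate.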
# Mus musculus [5] = assay: Toxicity in chloroquine-sensitive Plasmodium berghei NK-173 infected Swiss albino mouse assessed as mortality at 51.5 mg/kg, ip administered 4 times per day for 3 days measured up to 4 days; assay type: organism-based; set-up: dose 51.5 mg/kg, route intraperitoneal; details: in vivo
# Summary of the method: (§1)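 Female Swiss albino mice (18–20 g) were infected i.v. on day 0 with 10^6 parasitized RBC in 0.2 ml PBS from a donor mouse, in groups of 10. Dosing was i.p. over days 0–3 and stopped if toxicity appeared. Chloroquine control was 100 µmoles/kg. Giemsa tail smears and RBC counts were taken on days 4, 7, 8, 9, 10 and 14. Mice were followed for deaths.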
# Plasmodium berghei [6] = assay: Antimalarial activity against chloroquine-sensitive Plasmodium berghei NK-173 infected in Swiss albino mouse assessed as quantal survival at 51.5 mg/kg, ip administered 4 times per day for 3 days measured on day 10; assay type: functional, organism-based; set-up: dose 51.5 mg/kg; summary of the method: as §1
# Plasmodium berghei [7] = assay: Antimalarial activity against chloroquine-sensitive Plasmodium berghei NK-173 infected in Swiss albino mouse assessed as quantal survival at 51.5 mg/kg, ip administered 4 times per day for 3 days measured on day 7; assay type: functional, organism-based; set-up: dose 51.5 mg/kg; summary of the method: as §1
# Plasmodium berghei [8] = assay: Antimalarial activity against chloroquine-sensitive Plasmodium berghei NK-173 infected in Swiss albino mouse assessed as reduction parasitemia at 51.5 mg/kg, ip treated […] by Giemsa staining relative to control; assay type: functional; set-up: scale not given: the % may be the effect or the level left; details: route intraperitoneal
# Summary of the method: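 Four-day Peters test in female Swiss albino mice (18–20 g), groups of 10. Infected i.v. on day 0 with 10^6 parasitized RBC in 0.2 ml PBS, then dosed i.p. on days 0–3, stopped if toxicity appeared. Parasitemia read from Giemsa-stained tail-blood smears and reported as % reduction at day 4.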
# Plasmodium berghei [9] = assay: Antimalarial activity against chloroquine-sensitive Plasmodium berghei NK-173 infected in Swiss albino mouse assessed as quantal survival at 51.5 mg/kg, ip administered 4 times per day for 3 days measured on day 9; assay type: functional, organism-based; set-up: dose 51.5 mg/kg; summary of the method: as §1
# Plasmodium berghei [10] = assay: Antimalarial activity against chloroquine-sensitive Plasmodium berghei NK-173 infected in Swiss albino mouse assessed as quantal survival at 51.5 mg/kg, ip administered 4 times per day for 3 days measured on day 8; assay type: functional, organism-based; set-up: dose 51.5 mg/kg; summary of the method: as §1
# Plasmodium berghei [11] = assay: Antimalarial activity against chloroquine-sensitive Plasmodium berghei NK-173 infected in Swiss albino mouse assessed as host survival at 51.5 mg/kg, ip administered 4 times per day for 3 days measured on day 30; assay type: functional; details: NK-173, ip, route intraperitoneal; summary of the method: as §1
# Plasmodium berghei [12] = assay: Antimalarial activity against chloroquine-sensitive Plasmodium berghei NK-173 infected in Swiss albino mouse assessed as quantal survival at 51.5 mg/kg, ip administered 4 times per day for 3 days measured on day 14; assay type: functional, organism-based; set-up: dose 51.5 mg/kg; summary of the method: as §1
# Plasmodium berghei [13] = assay: Antimalarial activity against chloroquine-sensitive Plasmodium berghei NK-173 infected in Swiss albino mouse assessed as quantal survival at 100 mg/kg, ip administered 4 times per day for 3 days measured on day 8; assay type: functional, organism-based; set-up: dose 100 mg/kg; summary of the method: as §1
# Plasmodium berghei [14] = assay: Antimalarial activity against chloroquine-sensitive Plasmodium berghei NK-173 infected in Swiss albino mouse assessed as quantal survival at 100 mg/kg, ip administered 4 times per day for 3 days measured on day 7; assay type: functional, organism-based; set-up: dose 100 mg/kg; summary of the method: as §1
# Plasmodium berghei [15] = assay: Antimalarial activity against chloroquine-sensitive Plasmodium berghei NK-173 infected in Swiss albino mouse assessed as quantal survival at 100 mg/kg, ip administered 4 times per day for 3 days measured on day 14; assay type: functional, organism-based; set-up: dose 100 mg/kg; summary of the method: as §1
# Plasmodium berghei [16] = assay: Antimalarial activity against chloroquine-sensitive Plasmodium berghei NK-173 infected in Swiss albino mouse assessed as host survival at 100 mg/kg, ip administered 4 times per day for 3 days measured on day 30; assay type: functional; details: NK-173, ip, route intraperitoneal; summary of the method: as §1
# Mus musculus [17] = assay: Toxicity in chloroquine-sensitive Plasmodium berghei NK-173 infected Swiss albino mouse assessed as mortality at 100 mg/kg, ip administered 4 times per day for 3 days measured up to 4 days; assay type: organism-based; set-up: dose 100 mg/kg, route intraperitoneal; details: in vivo; summary of the method: as §1
# Plasmodium berghei [18] = assay: Antimalarial activity against chloroquine-sensitive Plasmodium berghei NK-173 infected in Swiss albino mouse assessed as quantal survival at 100 mg/kg, ip administered 4 times per day for 3 days measured on day 10; assay type: functional, organism-based; set-up: dose 100 mg/kg; summary of the method: as §1
# Plasmodium falciparum = assay: Antimalarial activity against Plasmodium falciparum 3D7 infected in human O positive erythrocytes assessed as reduction of parasite growth after 24 to 44 hrs by Giemsa staining; assay type: functional, organism-based
# Summary of the method: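 Sorbitol-synchronized ring-stage 3D7 parasites in O+ erythrocytes (5% v/v suspension, 0.5% parasitemia) exposed to compounds from DMSO stock for 44 h at 37 °C. Growth measured by pLDH ELISA after freeze-thaw hemolysis and by Giemsa thin smears at 24 and 44 h, counting at least 5000 erythrocytes. Expressed as % reduction against medium-only control.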
Compound,IC50 (Leishmania donovani [1]),CC50 at 120 h [2],minimal effective concentration [3],Activity (Leishmania donovani [4]),other results
N=C(N)c1ccc(OCCCCCOc2ccc(C(=N)N)cc2)cc1 [PENTAMIDINE],3.1 µM,26.3 µM,5 µM,,
O=C1CCCN1c1c2nc(c(-c3ccccc3)c3ccc([nH]3)c(N3CCCC3=O)c3nc(c(-c4ccccc4)c4ccc1[nH]4)C=C3)C=C2,≥ 100 µM,> 100 µM,> 100 µM,inactive,
O=C1CCCN1c1c2nc(c(-c3ccccc3)c3ccc([nH]3)c(Br)c3nc(c(-c4ccccc4)c4ccc1[nH]4)C=C3)C=C2,6.37 µM,> 100 µM,6.25 µM,inactive,
COc1cc(C(c2ccc[nH]2)c2ccc[nH]2)cc(OC)c1OC,≥ 100 µM,> 100 µM,100 µM,inactive,
Fc1c(F)c(F)c(C(c2ccc[nH]2)c2ccc[nH]2)c(F)c1F,44.1 µM,> 100 µM,> 100 µM,inactive,
CCN(CC)CCCC(C)Nc1ccnc2cc(Cl)ccc12 (centres undefined) [CHLOROQUINE],,,,,Activity (Mus musculus [5]): Non-toxic; Survival (Plasmodium berghei [6]): Active; Survival (Plasmodium berghei [7]): Active; Activity (Plasmodium berghei [8]): 100%; Survival (Plasmodium berghei [9]): Active; Survival (Plasmodium berghei [10]): Active; survival at 51.5 mg/kg (Plasmodium berghei [11]): 100%; Survival (Plasmodium berghei [12]): Active
O=C1CC[C@@H](C(=O)O)N1 [PIDOLIC ACID],,,,,Survival (Plasmodium berghei [13]): Active; Survival (Plasmodium berghei [14]): Active; Survival (Plasmodium berghei [15]): inactive; survival at 100 mg/kg (Plasmodium berghei [16]): 0%; Activity (Mus musculus [17]): Non-toxic; Survival (Plasmodium berghei [18]): inactive
Clc1cccc(Cl)c1/C(=C1\C=CC=N1)c1ccc[nH]1,5.55 µM,> 100 µM,12.5 µM,inactive,
O=Cc1c2nc(c(-c3cccc(Br)c3)c3ccc(cc4nc(c(-c5cccc(Br)c5)c5ccc1[nH]5)C=C4)[nH]3)C=C2,≥ 100 µM,> 100 µM,> 100 µM,inactive,IC50 (Plasmodium falciparum): > 20 µM
Brc1ccccc1/C(=C1\C=CC=N1)c1ccc[nH]1,5.38 µM,> 100 µM,50 µM,inactive,
C1=C/C(=C(\c2ccccc2)c2ccc[nH]2)N=C1,5.23 µM,> 100 µM,25 µM,inactive,
O=C1CCC(C(O)(c2ccccc2)c2ccccc2)N1c1c2nc(c(-c3ccccc3)c3ccc([nH]3)c(N3C(=O)CCC3C(O)(c3ccccc3)c3ccccc3)c3nc(c(-c4ccccc4)c4ccc1[nH]4)C=C3)C=C2 (centres undefined),53 µM,> 100 µM,50 µM,inactive,
CCCCCCCCCCCCCCCCOP(=O)([O-])OCC[N+](C)(C)C [MILTEFOSINE],4.26 µM,15.8 µM,,,
O=Cc1c2nc(c(-c3ccccc3)c3ccc(cc4nc(c(-c5ccccc5)c5ccc1[nH]5)C=C4)[nH]3)C=C2,≥ 100 µM,> 100 µM,> 100 µM,inactive,IC50 (Plasmodium falciparum): > 20 µM
Brc1c2nc(c(-c3ccccc3)c3ccc([nH]3)c(Br)c3nc(c(-c4ccccc4)c4ccc1[nH]4)C=C3)C=C2,≥ 100 µM,> 100 µM,> 100 µM,inactive,IC50 (Plasmodium falciparum): 0.2 µM
COc1cc(/C(=C2\C=CC=N2)c2ccc[nH]2)cc(OC)c1OC,4.71 µM,> 100 µM,25 µM,inactive,
Brc1ccccc1C(c1ccc[nH]1)c1ccc[nH]1,44.7 µM,> 100 µM,> 100 µM,inactive,
C1=Cc2nc1cc1ccc([nH]1)c(-c1ccccc1)c1nc(cc3ccc([nH]3)c2-c2ccccc2)C=C1,≥ 100 µM,> 100 µM,> 100 µM,inactive,IC50 (Plasmodium falciparum): > 20 µM
COC(=O)[C@@H]1CCC(=O)N1c1c2nc(c(-c3cc(OC)c(OC)c(OC)c3)c3ccc([nH]3)c(N3C(=O)CC[C@H]3C(=O)OC)c3nc(c(-c4cc(OC)c(OC)c(OC)c4)c4ccc1[nH]4)C=C3)C=C2,≥ 100 µM,> 100 µM,100 µM,inactive,
COc1cc(-c2c3nc(cc4ccc([nH]4)c(-c4cc(OC)c(OC)c(OC)c4)c4nc(cc5ccc2[nH]5)C=C4)C=C3)cc(OC)c1OC,≥ 100 µM,> 100 µM,> 100 µM,inactive,IC50 (Plasmodium falciparum): > 20 µM
c1ccc(C(c2ccc[nH]2)c2ccc[nH]2)cc1,≥ 100 µM,> 100 µM,> 100 µM,inactive,
COC(=O)[C@@H]1CCC(=O)N1c1c2nc(c(-c3cc(OC)c(OC)c(OC)c3)c3ccc(cc4nc(c(-c5cc(OC)c(OC)c(OC)c5)c5ccc1[nH]5)C=C4)[nH]3)C=C2,≥ 100 µM,> 100 µM,,inactive,
Fc1c(F)c(F)c(/C(=C2\C=CC=N2)c2ccc[nH]2)c(F)c1F,3.61 µM,> 100 µM,12.5 µM,inactive,

# Reference: ChEMBL document CHEMBL2417506, “Synthesis and antiprotozoal activity of original porphyrin precursors and derivatives” (Eur J Med Chem, 2013)
